In ChEMBL document CHEMBL1121694, “2-(Aminomethyl)phenols, a new class of saluretic agents. 3. Effects of functional group reorientation and modification” (1981):

Experiments:
Rattus norvegicus = test: Evaluated for the saluretic property in rats after oral administration; score represents micro equivalents of Na+ excreted at a given mg/kg dose; assay type: functional
How it was run: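 The score is the geometric mean of three animals per cage, with three cages per dose. Protocol and scoring system are referenced to earlier work.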

Canis familiaris [1] = test: Compound was tested for the saluretic property in dogs after intravenous administration of 5 mg/kg; >900 micro equivalents of Na+ excreted per minute; assay type: functional, Canis lupus familiaris
How it was run: (§1)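 Each dog score comes from one animal (body weight 15.2-21 kg) given the dose as a single stat administration. The standard dose is 5 mg/kg unless another is designated. Protocol and scoring system are referenced to earlier work.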

Canis familiaris [2] = test: Compound was tested for the saluretic property in dogs after intravenous administration of 10 mg/kg; assay type: functional, Canis lupus familiaris; how it was run: as §1
Canis familiaris [3] = test: Compound was tested for the saluretic property in dogs after intravenous administration of 5 mg/kg; 600-799 micro equivalents of Na+ excreted per minute; assay type: functional, Canis lupus familiaris; how it was run: as §1
Canis familiaris [4] = test: Tested for the saluretic property in dogs after intravenous administration of 5 mg/kg; 0-99 micro equivalents of Na+ excreted per minute; assay type: functional, Canis lupus familiaris; how it was run: as §1
Canis familiaris [5] = test: Compound was tested for the saluretic property in dogs after intravenous administration of 1 mg/kg; >900 micro equivalents of Na+ excreted per minute; assay type: functional, Canis lupus familiaris; how it was run: as §1
Canis familiaris [6] = test: Compound was tested for the saluretic property in dogs after intravenous administration of 5 mg/kg; 100-249 micro equivalents of Na+ excreted per minute; assay type: functional, Canis lupus familiaris
Canis familiaris [7] = test: Compound was tested for the saluretic property in dogs after intravenous administration of 5 mg/kg; activity above 5 mg/kg; assay type: functional, organism-based; settings: Canis lupus familiaris; how it was run: as §1
Canis familiaris [8] = test: Compound was evaluated for the saluretic property in dog after iv administration; score represents micro equivalents of Na+ excreted at a given mg/kg dose; assay type: functional, Canis lupus familiaris; how it was run: as §1
Canis familiaris [9] = test: Compound was tested for the saluretic property in dogs after intravenous administration of 5 mg/kg; 800-899 micro equivalents of Na+ excreted at a given mg/kg dose; assay type: functional, Canis lupus familiaris; how it was run: as §1

| SMILES | Score (Rattus norvegicus) | Score (Canis familiaris [4]) | other results |
| --- | --- | --- | --- |
| O=C(O)c1c(O)c(Cl)cc(Cl)c1Cl | 0 | – | – |
| CC(C)(C)c1cc(Cl)c(O)c(CN)c1.Cl | 6 | – | Score (Canis familiaris [1]): 6 |
| NCc1c(Cl)cc(Cl)c(O)c1Cl | 0 | – | Score (Canis familiaris [2]): 0 |
| CC(C)(C)c1cc(I)c(O)c(CN)c1.Cl | 6 | – | Score (Canis familiaris [3]): 4 |
| Nc1c(O)c(Cl)cc(Cl)c1Cl | 0 | – | – |
| NS(=O)(=O)c1c(O)c(Cl)cc(Cl)c1Cl | 0 | – | – |
| OCc1c(O)c(Cl)cc(Cl)c1Cl | 0 | 0 | – |
| Cl.NCc1cc(Cl)c(O)c(Cl)c1Cl | 0 | 0 | – |
| COc1c(Cl)c(O)c(C(=O)O)c(OC)c1Cl | 0 | 0 | – |
| Cl.NCc1c(N)c(Cl)cc(Cl)c1Cl | – | 0 | – |
| NS(=O)(=O)c1cc(C(=O)O)c(NCc2ccco2)cc1Cl [FUROSEMIDE] | 3 | – | Score (Canis familiaris [5]): 6 |
| COc1c(Cl)c(O)c(C=O)c(OC)c1Cl | 0 | 0 | – |
| Cl.NCC(O)c1c(O)c(Cl)cc(Cl)c1Cl (centres undefined) | 0 | – | Score (Canis familiaris [6]): 1 |
| COc1c(Cl)c(O)c(CN)c(OC)c1Cl.Cl | 5 | – | Score (Canis familiaris [1]): 6 |
| Cl.NCc1cc(Cl)cc(Cl)c1 | 0 | 0 | – |
| NCc1cc(Cl)cc(Cl)c1O | 2 | – | Score (Canis familiaris [7]): activity above 5 mg/kg |
| CC(C)(C)c1cc(I)c(O)c(C(=O)O)c1 | 0 | – | Score (Canis familiaris [6]): 1 |
| O=Cc1c(O)c(Cl)cc(Cl)c1Cl | 0 | 0 | – |
| Cl.NCCc1c(O)c(Cl)cc(Cl)c1Cl | 1 | – | Score (Canis familiaris [6]): 1 |
| CC(C)(C)c1cc(Cl)c(O)c(CCCN)c1 | – | – | Score (Canis familiaris [8]): 0 |
| Cl.NCc1c(O)c(Cl)cc(Cl)c1Cl | 3 | – | Score (Canis familiaris [9]): 5 |
| NS(=O)(=O)c1cc2c(cc1Cl)NCNS2(=O)=O [HYDROCHLOROTHIAZIDE] | 2 | – | Score (Canis familiaris [6]): 1 |
